Drawing on ChEMBL document CHEMBL1154352, “Toll-like receptor 7 selective synthetic oligoribonucleotide agonists: synthesis and structure-activity relationship studies” (J Med Chem, 2009), this text covers Activity for two molecules.

Structures are written as SMILES. Activity calls are given as the source filed them. No cut-off for these calls is given here.

The target of test [1] is T1, Toll-like receptor 7 (Homo sapiens) (UniProt Q9NYK1).
T1 sequence (whole entry): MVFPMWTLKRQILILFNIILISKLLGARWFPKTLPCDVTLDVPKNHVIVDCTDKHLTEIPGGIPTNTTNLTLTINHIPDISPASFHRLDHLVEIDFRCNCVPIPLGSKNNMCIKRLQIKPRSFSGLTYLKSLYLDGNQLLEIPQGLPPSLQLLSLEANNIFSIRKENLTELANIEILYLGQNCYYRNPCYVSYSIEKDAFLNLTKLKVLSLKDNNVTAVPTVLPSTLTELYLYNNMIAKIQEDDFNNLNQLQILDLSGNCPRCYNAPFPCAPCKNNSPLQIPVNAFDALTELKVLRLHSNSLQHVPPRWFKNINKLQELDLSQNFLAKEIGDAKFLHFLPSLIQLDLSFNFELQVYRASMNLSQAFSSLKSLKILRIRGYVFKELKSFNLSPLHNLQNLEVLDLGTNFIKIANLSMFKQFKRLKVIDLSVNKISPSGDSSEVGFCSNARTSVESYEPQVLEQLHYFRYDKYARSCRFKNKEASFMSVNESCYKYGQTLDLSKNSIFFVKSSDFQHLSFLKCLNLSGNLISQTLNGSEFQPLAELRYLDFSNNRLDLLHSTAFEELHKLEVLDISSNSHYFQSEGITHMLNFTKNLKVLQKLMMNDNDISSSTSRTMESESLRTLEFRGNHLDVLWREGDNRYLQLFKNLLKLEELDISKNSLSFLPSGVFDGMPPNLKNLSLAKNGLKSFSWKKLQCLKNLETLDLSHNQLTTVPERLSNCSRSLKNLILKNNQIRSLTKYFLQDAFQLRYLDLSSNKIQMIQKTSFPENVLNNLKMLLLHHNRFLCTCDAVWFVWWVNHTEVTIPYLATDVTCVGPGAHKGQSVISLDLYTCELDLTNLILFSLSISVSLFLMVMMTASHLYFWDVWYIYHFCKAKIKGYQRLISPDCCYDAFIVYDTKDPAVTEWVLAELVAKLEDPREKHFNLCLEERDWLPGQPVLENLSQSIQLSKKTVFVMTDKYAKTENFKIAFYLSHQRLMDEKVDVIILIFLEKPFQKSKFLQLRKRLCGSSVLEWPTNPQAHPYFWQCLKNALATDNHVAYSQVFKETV
In words: Activation of human TLR7 expressed in HEK293XL assessed as induction of NF-kappaB activity by reporter gene assay. A digest of the protocol: (§1)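 HEK293 cells stably expressing human TLR7 or TLR8, transiently transfected with SEAP reporter plasmid; medium replaced, SIMRA compounds added, 18 h incubation. Supernatant SEAP measured by QuantiBlue; expressed as fold increase in NF-κB activity over PBS control. Tabulated data at 50 μg/mL, representative of three independent experiments.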
(Reporter assays use an easily measured gene product as a stand-in for the process of interest.)

Test [2] concerns the target T2, Toll-like receptor 8 (Homo sapiens) (UniProt Q9NR97).
T2 sequence (whole entry): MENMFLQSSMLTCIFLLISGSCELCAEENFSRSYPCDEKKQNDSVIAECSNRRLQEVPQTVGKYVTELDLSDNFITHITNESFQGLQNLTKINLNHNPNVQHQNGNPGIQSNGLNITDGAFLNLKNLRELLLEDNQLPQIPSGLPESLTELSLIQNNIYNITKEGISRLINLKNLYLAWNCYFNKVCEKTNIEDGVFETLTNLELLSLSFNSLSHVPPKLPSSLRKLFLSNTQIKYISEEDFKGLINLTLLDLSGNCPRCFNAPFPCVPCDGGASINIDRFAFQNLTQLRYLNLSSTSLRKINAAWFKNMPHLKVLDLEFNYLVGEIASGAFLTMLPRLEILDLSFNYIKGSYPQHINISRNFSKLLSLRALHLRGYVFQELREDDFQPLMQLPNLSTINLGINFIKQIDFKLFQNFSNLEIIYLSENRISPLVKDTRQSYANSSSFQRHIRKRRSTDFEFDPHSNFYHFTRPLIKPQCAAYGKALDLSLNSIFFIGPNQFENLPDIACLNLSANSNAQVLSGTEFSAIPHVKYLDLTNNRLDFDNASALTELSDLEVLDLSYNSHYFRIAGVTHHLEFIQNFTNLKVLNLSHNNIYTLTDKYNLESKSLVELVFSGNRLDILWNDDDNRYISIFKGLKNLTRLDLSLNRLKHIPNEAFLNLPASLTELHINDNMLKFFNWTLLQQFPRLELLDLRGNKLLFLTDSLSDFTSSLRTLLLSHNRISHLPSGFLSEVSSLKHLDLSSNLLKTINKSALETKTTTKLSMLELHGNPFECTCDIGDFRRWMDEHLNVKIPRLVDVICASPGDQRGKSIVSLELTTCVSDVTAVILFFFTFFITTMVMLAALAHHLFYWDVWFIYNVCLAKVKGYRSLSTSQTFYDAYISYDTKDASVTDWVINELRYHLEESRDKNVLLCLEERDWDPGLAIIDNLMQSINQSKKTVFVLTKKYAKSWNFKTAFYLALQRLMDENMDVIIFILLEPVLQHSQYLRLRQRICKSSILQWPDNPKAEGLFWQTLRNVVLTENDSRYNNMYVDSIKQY
In words: Activation of human TLR8 expressed in HEK293XL assessed as induction of NF-kappaB activity by reporter gene assay. A digest of the protocol:
as §1

For `Nc1ccn([C@@H]2O[C@H](COP(=O)(S)O[C@H]3[C@@H](O)[C@H](n4cnc5c(N)ncnc54)O[C@@H]3CO)[C@@H](OP(=O)(S)OC[C@H]3O[C@@H](n4ccc(=O)[nH]c4=O)[C@H](O)[C@@H]3OP(=O)(S)OC[C@H]3O[C@@H](n4ccc(=O)[nH]c4=O)[C@H](O)[C@@H]3OP(=O)(S)OC[C@H]3O[C@@H](n4ccc5c(=O)[nH]c(N)nc54)[C@H](O)[C@@H]3OP(=O)(S)OC[C@H]3O[C@@H](n4cnc5c(N)ncnc54)[C@H](O)[C@@H]3OP(=O)(S)OC[C@H]3O[C@@H](n4cnc5c(N)ncnc54)[C@H](O)[C@@H]3OP(=O)(S)OC[C@H]3O[C@@H](n4ccc5c(=O)[nH]c(N)nc54)[C@H](O)[C@@H]3OP(=O)(S)OC[C@H]3O[C@@H](n4ccc(N)nc4=O)[C@H](O)[C@@H]3OP(=O)(S)OC[C@H]3O[C@@H](n4ccc(=O)[nH]c4=O)[C@H](O)[C@@H]3OP(=O)(S)OC[C@H]3O[C@@H](n4ccc(=O)[nH]c4=O)[C@H](O)[C@@H]3OP(=O)(S)OCC(O)COP(=O)(S)O[C@H]3[C@@H](O)[C@H](n4ccc(=O)[nH]c4=O)O[C@@H]3COP(=O)(S)O[C@H]3[C@@H](O)[C@H](n4ccc(=O)[nH]c4=O)O[C@@H]3COP(=O)(S)O[C@H]3[C@@H](O)[C@H](n4ccc(N)nc4=O)O[C@@H]3COP(=O)(S)O[C@H]3[C@@H](O)[C@H](n4ccc5c(=O)[nH]c(N)nc54)O[C@@H]3COP(=O)(S)O[C@H]3[C@@H](O)[C@H](n4cnc5c(N)ncnc54)O[C@@H]3COP(=O)(S)O[C@H]3[C@@H](O)[C@H](n4cnc5c(N)ncnc54)O[C@@H]3COP(=O)(S)O[C@H]3[C@@H](O)[C@H](n4ccc5c(=O)[nH]c(N)nc54)O[C@@H]3COP(=O)(S)O[C@H]3[C@@H](O)[C@H](n4ccc(=O)[nH]c4=O)O[C@@H]3COP(=O)(S)O[C@H]3[C@@H](O)[C@H](n4ccc(=O)[nH]c4=O)O[C@@H]3COP(=O)(S)O[C@H]3[C@@H](O)[C@H](n4ccc(N)nc4=O)O[C@@H]3COP(=O)(S)O[C@H]3[C@@H](O)[C@H](n4cnc5c(N)ncnc54)O[C@@H]3CO)[C@H]2O)c(=O)n1` (some centres undefined), the outcome in test [1] and in test [2] was Active.

`Nc1ccn([C@@H]2O[C@H](COP(=O)(S)O[C@H]3[C@@H](O)[C@H](n4cnc5c(N)ncnc54)O[C@@H]3CO)[C@@H](OP(=O)(S)OC[C@H]3O[C@@H](n4ccc(=O)[nH]c4=O)[C@H](O)[C@@H]3OP(=O)(S)OC[C@H]3O[C@@H](n4ccc(=O)[nH]c4=O)[C@H](O)[C@@H]3OP(=O)(S)OC[C@H]3O[C@@H](n4ccc5c(=O)[nH]c(N)nc54)[C@H](O)[C@@H]3OP(=O)(S)OC[C@H]3O[C@@H](n4cnc5c(N)ncnc54)[C@H](O)[C@@H]3OP(=O)(S)OC[C@H]3O[C@@H](n4ccc(N)nc4=O)[C@H](O)[C@@H]3OP(=O)(S)OC[C@H]3O[C@@H](n4ccc5c(=O)[nH]c(N)nc54)[C@H](O)[C@@H]3OP(=O)(S)OC[C@H]3O[C@@H](n4cnc5c(N)ncnc54)[C@H](O)[C@@H]3OP(=O)(S)OC[C@H]3O[C@@H](n4ccc(=O)[nH]c4=O)[C@H](O)[C@@H]3OP(=O)(S)OC[C@H]3O[C@@H](n4ccc(=O)[nH]c4=O)[C@H](O)[C@@H]3OP(=O)(S)OCC(O)COP(=O)(S)O[C@H]3[C@@H](O)[C@H](n4ccc(=O)[nH]c4=O)O[C@@H]3COP(=O)(S)O[C@H]3[C@@H](O)[C@H](n4ccc(=O)[nH]c4=O)O[C@@H]3COP(=O)(S)O[C@H]3[C@@H](O)[C@H](n4cnc5c(N)ncnc54)O[C@@H]3COP(=O)(S)O[C@H]3[C@@H](O)[C@H](n4ccc5c(=O)[nH]c(N)nc54)O[C@@H]3COP(=O)(S)O[C@H]3[C@@H](O)[C@H](n4ccc(N)nc4=O)O[C@@H]3COP(=O)(S)O[C@H]3[C@@H](O)[C@H](n4cnc5c(N)ncnc54)O[C@@H]3COP(=O)(S)O[C@H]3[C@@H](O)[C@H](n4ccc5c(=O)[nH]c(N)nc54)O[C@@H]3COP(=O)(S)O[C@H]3[C@@H](O)[C@H](n4ccc(=O)[nH]c4=O)O[C@@H]3COP(=O)(S)O[C@H]3[C@@H](O)[C@H](n4ccc(=O)[nH]c4=O)O[C@@H]3COP(=O)(S)O[C@H]3[C@@H](O)[C@H](n4ccc(N)nc4=O)O[C@@H]3COP(=O)(S)O[C@H]3[C@@H](O)[C@H](n4cnc5c(N)ncnc54)O[C@@H]3CO)[C@H]2O)c(=O)n1` (some centres undefined): the result in test [1] and in test [2] was Active.
